From ChEMBL document CHEMBL3272076, “Synthesis and biological evaluation of omega-homologues of prostaglandin E1” (1976) come the findings set out here.

The source made the active and inactive calls. No cut-off for these calls is given here.

In general, ED50 refers to the dose that gives a 50% effect, or the effect in half of the subjects.

The subject of assay [1] is Canis familiaris. The experiment in a line: Gastric antisecretory activity in iv dosed Mongrel dog with heidenhain pouches assessed as inhibition of histamine-induced total acid output administered as single bolus dose at 1 hr post histamine challenge. Conditions: Canis lupus familiaris. In kind it is functional. A digest of the protocol: (§1)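 Dogs fasted 18 h, placed in Pavlov stands and infused iv with 0.15 M NaCl. Pouch secretion was collected every 15 min. After basal secretion, histamine was infused at 1.0 mg/h (about 60 μg/kg/h, about 75% of maximal). At the steady-state plateau (about 1 h), a single iv bolus was given, logarithmically spaced, usually 1.0-100 μg/kg. Total acidity was titrated with 0.1 N NaOH to pH 7.0. ED50 is 50% inhibition of total acid output.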

Assay [2] can be described thus: Muscle stimulating activity in Mongolian gerbil colon treated every 4 mins relative to PGE1. In kind it is functional, Meriones unguiculatus. A digest of the protocol: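 Colon from adult male gerbils killed by cervical dislocation, bath oxygenated; isotonic longitudinal contractions recorded. Two doses each of test compound and PGE1 given at 4-min intervals in Latin square order, with a rinse after each. Four contractions per dose; relative potency computed by the Finney method. Compounds were dissolved in isoosmotic sodium phosphate buffer, pH 7.4.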

For assay [3], the system named is Canis familiaris. The experiment in a line: Gastric antisecretory activity in Mongrel dog with heidenhain pouches assessed as inhibition of histamine-induced total acid output at 1 to 100 ug/kg, iv administered as single bolus dose at 1 hr post histamine challenge relative to PGE1. In kind it is functional, Canis lupus familiaris. Summed up: as §1
Assay [4] has as its system Rattus norvegicus. The experiment in a line: Hypotensive activity in iv dosed Charles River CD rat assessed as decrease in mean blood pressure administered as single bolus dose relative to PGE1. In kind it is functional. Details: Activity: scale not given: the % may be the effect or the level left. Summed up: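 Male rats, 200–300 g, anesthetized with urethane 1.5 g/kg ip. They received heparin 5 mg/kg iv, then atropine 5 mg/kg and pentolinium 10 mg/kg sc. Body temperature held at […] ± 0.5 °C. Carotid pressure recorded; femoral iv bolus doses of test and PGE1 given in a Latin square. Maximal fall in mean pressure read, with 4–8 replicates per dose, and potency from a four-point parallel line assay (Finney).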

The subject of assay [5] is Canis familiaris. The experiment in a line: Gastric antisecretory activity in Mongrel dog with heidenhain pouches assessed as inhibition of histamine-induced total acid output at 100 ug/kg, iv administered as single bolus dose at 1 hr post histamine challenge. Conditions: Canis lupus familiaris. In kind it is functional, organism-based. A digest of the protocol:
as §1

In assay [6] the test system is Canis familiaris. The experiment in a line: Gastric antisecretory activity in Mongrel dog with heidenhain pouches assessed as inhibition of histamine-induced total acid output at 30 ug/kg, iv administered as single bolus dose at 1 hr post histamine challenge. In kind it is functional, organism-based. Conditions: Canis lupus familiaris. Summed up: as §1

`CCCCCC[C@H](O)/C=C/C1[C@H](O)CC(=O)[C@@H]1CCCCCCC(=O)O` (mixture of isomers): in assay [1], the ED50 is 5.8 µg/kg. For the same compound, the “fold change (FC)” value in assay [2] was 0.54; in assay [3] it was 1.13; in assay [4], 0.68.

For `CCCCCCCCC[C@H](O)/C=C/C1[C@H](O)CC(=O)[C@@H]1CCCCCCC(=O)O` (mixture of isomers), the “fold change (FC)” value in assay [2] is 0.006; in assay [4], under 0.12. The inhibition result in assay [5] was “Active”.

Consider `CCCCCCCC[C@H](O)/C=C/C1[C@H](O)CC(=O)[C@@H]1CCCCCCC(=O)O` (mixture of isomers), for which the “fold change (FC)” value is 0.005 in assay [2] and 0.42 in assay [4]. In assay [6], the inhibition entry is “inactive”.

For `CCCCC[C@H](O)/C=C/[C@H]1[C@H](O)CC(=O)[C@@H]1CCCCCCC(=O)O` [ALPROSTADIL], the ED50 in assay [1] was found to be 7.59 µg/kg.

Regarding `CCCCCCC[C@H](O)/C=C/C1[C@H](O)CC(=O)[C@@H]1CCCCCCC(=O)O` (mixture of isomers), the median effective dose (ED50) in assay [1] turned out to be 30 µg/kg. Also, the “fold change (FC)” value in assay [2] was 0.064; in assay [3], 0.25; in assay [4] it was 0.84. The Activity in assay [4] amounted to 84%.
